Our source for the Drug uptake and Activity values is ChEMBL document CHEMBL3045217, “Factors affecting the synergy of thiabendazole, sodium bicarbonate, and heat to control postharvest green mold of citrus fruit” (J Agric Food Chem, 2008).

Each structure is given as a SMILES string.

The test system of one data set is Inner fruit. In words: Drug residues in Citrus sinensis cvs. Salustiana (Salustiana oranges) inner fruit at 600 mg/L treated for 1 min at 50 degC postharvest measured after overnight incubation at 17 degC by GC analysis. Type of data set: ADME. In outline:
(§1)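 'Salustiana' oranges were washed with water and air-dried. They were dipped 1 or 3 min in TBZ 600 mg/L at 20 or 50 °C, or 1 min in TBZ 600 mg/L plus 2% SBC at 20 °C, then dried overnight at 17 °C in the dark. Surface residue was taken by water extraction and wax residue by chloroform extraction. Inner residue was measured in fruit after both extractions. Extracts were dried under N2, taken up in acetone and analysed by GC. Values are mg/kg on a whole-fruit basis.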

The subject of data set [1] is Fruit. In words: Drug residues in Citrus sinensis cvs. Valencia late (Valencia oranges) at 600 mg/L treated for 1 min at 20 degC postharvest measured after 10 days of storage at 17 degC by GC analysis. Type of data set: ADME. In outline: (§2)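 'Valencia' oranges were dipped 1 min in TBZ at 600 mg/L (20 °C, ±0.5, 1 or 2% wt/vol SBC), 400 mg/L (40 °C, ±SBC) or 200 mg/L (50 °C, alone), then air-dried. They were sampled at 0, 10 and 20 days at 17 °C. Peel of five fruit was frozen, and 5 g of homogenate was extracted with ethyl acetate/hexane (1/1) plus NaCl. The extract was dried under N2, taken up in acetone and analysed by GC. Results are mg/kg on a whole-fruit basis.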

Data set [2] concerns Penicillium digitatum. Briefly: Fungicidal activity against Penicillium digitatum infected Valenica oranges assessed as fruit weight loss at 200 mg/L treated for 1 min at 50 degC postharvest at 20 hr after fungal conidial inoculation measured after 7 days of storage at 17 degC (water Rvb = 3.23%). Type of data set: functional.
The test system of data set [3] is Penicillium digitatum. Briefly: Fungicidal activity against TBZ-sensitive Penicillium digitatum infected Valencia oranges assessed as postharvest green mold incidence at 600 mg/L treated for 1 min at 20 degC at 20 hr after fungal conidial inoculation measured after 7 days of storage at 20 degC in presence of 2% SBC (water Rvb = 20.8%). The data set is classed as functional. In outline:
(§3)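 Fruit were surface-disinfected in 1 g/L hypochlorite for 30 s, rinsed, dried, then wounded twice equatorially (2 mm × 2 mm rod). Inoculation was a 1 min dip in P. digitatum conidia, 1 × 10^5 conidia/mL final. Fruit were held 20 h at 20 °C and 90% RH, dipped 1 min (SBC wt/vol), and air-dried. Storage was 20 °C, 90% RH. Decay incidence (% fruit with lesions) was scored at 5 d for mandarins and 7 d for oranges. Three replicates of 40 fruit were used; arcsin-transformed data were compared by LSD, p ≤ 0.05.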

Data set [4] deals with Penicillium digitatum. In words: Fungicidal activity against TBZ-sensitive Penicillium digitatum infected Valencia oranges assessed as postharvest green mold incidence at 200 mg/L treated for 1 min at 50 degC at 20 hr after fungal conidial inoculation measured after 7 days of storage at 20 degC (water Rvb = 53.3%). The data set is classed as functional. In outline: as §3

The subject of data set [5] is Penicillium digitatum. Briefly: Fungicidal activity against Penicillium digitatum infected Valenica oranges assessed as fruit weight loss at 400 mg/L treated for 1 min at 40 degC postharvest at 20 hr after fungal conidial inoculation measured after 14 days of storage at 17 degC in presence of 0.5% SBC (water Rvb = 7.90%). The data set is classed as functional.
Data set [6] relates to Penicillium digitatum. Briefly: Fungicidal activity against TBZ-sensitive Penicillium digitatum infected Nova mandarins assessed as postharvest green mold incidence at 600 mg/L treated for 1 min at 20 degC at 20 hr after fungal conidial inoculation measured after 5 days of storage at 20 degC in presence of 1% SBC (water Rvb = 96.7%). The data set is classed as functional. In outline:
as §3

Data set [7] has as its system Cuticular wax. In words: Drug residues in Citrus sinensis cvs. Salustiana (Salustiana oranges) cuticular wax at 600 mg/L treated for 3 min at 50 degC postharvest measured after overnight incubation at 17 degC by GC analysis. Type of data set: ADME. As to conditions: 0.05 h. The procedure, abridged: as §1
For data set [8], the system named is Cuticular wax. In words: Drug residues in Citrus sinensis cvs. Salustiana (Salustiana oranges) cuticular wax at 600 mg/L treated for 1 min at 20 degC postharvest measured after overnight incubation at 17 degC in presence of 2% SBC by GC analysis. Type of data set: ADME. The procedure, abridged: as §1
The test system of a further data set is Fruit surface. In words: Drug residues on Citrus sinensis cvs. Salustiana (Salustiana oranges) fruit surface at 600 mg/L treated for 1 min at 20 degC postharvest measured after overnight incubation at 17 degC by GC analysis. Type of data set: ADME. The procedure, abridged:
as §1

The subject of data set [9] is Fruit. In words: Drug residues in Citrus sinensis cvs. Valencia late (Valencia oranges) at 200 mg/L treated for 1 min at 50 degC postharvest measured after 20 days of storage at 17 degC by GC analysis. The data set is classed as ADME. The procedure, abridged: as §2
Data set [10] has as its system Fruit. In words: Drug residues in Citrus sinensis cvs. Valencia late (Valencia oranges) at 400 mg/L treated for 1 min at 40 degC postharvest measured immediately post-drug treatment in presence of 1% SBC by GC analysis. The data set is classed as ADME. The procedure, abridged:
as §2

The subject of data set [11] is Penicillium digitatum. In words: Fungicidal activity against TBZ-resistant Penicillium digitatum infected Nova mandarins assessed as postharvest green mold incidence at 600 mg/L treated for 1 min at 20 degC at 20 hr after fungal conidial inoculation measured after 5 days of storage at 20 degC in presence of 1% SBC (water Rvb = 83.3%). The data set is classed as functional.

The test system of data set [12] is Penicillium digitatum. Briefly: Fungicidal activity against Penicillium digitatum infected Valenica oranges assessed as fruit weight loss at 400 mg/L treated for 1 min at 40 degC postharvest at 20 hr after fungal conidial inoculation measured after 7 days of storage at 17 degC in presence of 0.5% SBC (water Rvb = 4.07%). The data set is classed as functional.

The subject of data set [13] is Penicillium digitatum. In words: Fungicidal activity against Penicillium digitatum infected Valenica oranges assessed as fruit weight loss at 400 mg/L treated for 1 min at 40 degC postharvest at 20 hr after fungal conidial inoculation measured after 7 days of storage at 17 degC (water Rvb = 3.42%). Type of data set: functional.
Data set [14] has as its system Penicillium digitatum. In words: Fungicidal activity against TBZ-sensitive Penicillium digitatum infected Nova mandarins assessed as postharvest green mold incidence at 400 mg/L treated for 1 min at 40 degC at 20 hr after fungal conidial inoculation measured after 5 days of storage at 20 degC in presence of 2% SBC (water Rvb = 88.3%). Type of data set: functional. In outline:
as §3

Data set [15] deals with Cuticular wax. In words: Drug residues in Citrus sinensis cvs. Salustiana (Salustiana oranges) cuticular wax at 600 mg/L treated for 3 min at 20 degC postharvest measured after overnight incubation at 17 degC by GC analysis. Type of data set: ADME. The conditions noted are these: 0.05 h. The procedure, abridged:
as §1

Data set [16] relates to Fruit. In words: Total drug residues in Citrus sinensis cvs. Salustiana (Salustiana oranges) fruit at 600 mg/L treated for 3 min at 20 degC postharvest measured after overnight incubation at 17 degC by GC analysis. The data set is classed as ADME. As to conditions: 0.05 h. The procedure, abridged: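 'Salustiana' oranges were water-washed, dried, dipped, then dried overnight at 17 °C in the dark. Unextracted fruit were used for total residues. Peel from five oranges was frozen at -18 °C. 5 g homogenized peel was extracted with 10 mL ethyl acetate/hexane (1/1) plus 2 g NaCl, shaken 30 min, then 1 mL of organic layer was dried under N2, redissolved in acetone, and run by GC without cleanup. Results are on a whole-fruit basis.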

For data set [17], the system named is Penicillium digitatum. In words: Fungicidal activity against TBZ-resistant Penicillium digitatum infected Nova mandarins assessed as postharvest green mold incidence at 600 mg/L treated for 1 min at 20 degC at 20 hr after fungal conidial inoculation measured after 5 days of storage at 20 degC in presence of 2% SBC (water Rvb = 61.7%). The data set is classed as functional.

Take `c1ccc2[nH]c(-c3cscn3)nc2c1` [THIABENDAZOLE]: the Drug uptake in the data set on Inner fruit amounted to 0.17 mg/kg; in the data set on Fruit [1] it was 1.57 mg/kg; in the data set on Cuticular wax [7], 0.48 mg/kg; with Cuticular wax [8], 0.46 mg/kg; in the data set on Fruit surface it was 0.68 mg/kg; with Fruit [9] it was 0.38 mg/kg. Further, the Drug uptake in the data set on Fruit [10] came out at 0.75 mg/kg; in the data set on Cuticular wax [15], 0.11 mg/kg; in the data set with Fruit [16], 1.1 mg/kg. The Activity in the data set with Penicillium digitatum [2] is reported as 2.98%; in the data set on Penicillium digitatum [3], 2.5%; in the data set with Penicillium digitatum [4], 5.8%; with Penicillium digitatum [5] it was 8.39%; with Penicillium digitatum [6], 3.3%; in the data set on Penicillium digitatum [11], 65%. Also, the Activity in the data set with Penicillium digitatum [12] came to 4.23%; in the data set with Penicillium digitatum [13], 3.22%; with Penicillium digitatum [14], 3.3%; with Penicillium digitatum [17], 40%.
